Test results from publication PMC3095849 (Bioorganic & medicinal chemistry, 2011).
Where a name gives a salt, the structure may show the parent alone. Read-outs that look alike come from different tables or passages of the source.

Experiments:
[1] = molecular target: T1, human κ opioid receptor (Homo sapiens, UniProt P41145); experiment: Opioid binding, [3H]U69,593, CHO membranes; conditions: ratio of Ki values μ/κ/δ
[2] = molecular target: T1, human κ opioid receptor; experiment: [35S]GTPγS binding assay, agonist properties, kappa; format: biochemical
[3] = molecular target: T1, human κ opioid receptor; experiment: [35S]GTPγS binding assay, inhibition of U50,488-stimulated binding, kappa; format: biochemical; conditions: read-out: Kappa (Antagonist) IC50; binding stimulated by 100 nM U50,488
Procedure, shortened: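 Antagonist mode: membranes from CHO cells stably expressing human κ receptor, with 12 concentrations of test compound and 0.08 nM [35S]GTPγS. Buffer: 50 mM Tris-HCl pH 7.4, 3 μM GDP, 3 mM MgCl2, 0.2 mM EGTA, 100 mM NaCl. Incubated 60 min at 30°C. Nonspecific binding: 10 μM GTPγS. Filtered and counted. IC50 and Imax calculated. Three experiments in triplicate, mean ± SEM.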

[4] = molecular target: human μ opioid receptor (Homo sapiens, UniProt P35372); experiment: [35S]GTPγS binding assay, agonist properties, mu; format: biochemical
Procedure, shortened: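 CHO cells stably expressing human μ receptor, grown in DMEM with 10% FBS at 37°C, 5% CO2. Membranes incubated with 12 concentrations of test compound in 50 mM Tris-HCl pH 7.4, 3 μM GDP, 3 mM MgCl2, 0.2 mM EGTA, 100 mM NaCl, plus 0.08 nM [35S]GTPγS, 60 min, 30°C. Nonspecific: 10 μM GTPγS. Filtration, scintillation counting. EC50 and Emax calculated. Three experiments in triplicate.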

[5] = molecular target: T1, human κ opioid receptor; conditions: cited from earlier work

T1 sequence (P41145 whole entry): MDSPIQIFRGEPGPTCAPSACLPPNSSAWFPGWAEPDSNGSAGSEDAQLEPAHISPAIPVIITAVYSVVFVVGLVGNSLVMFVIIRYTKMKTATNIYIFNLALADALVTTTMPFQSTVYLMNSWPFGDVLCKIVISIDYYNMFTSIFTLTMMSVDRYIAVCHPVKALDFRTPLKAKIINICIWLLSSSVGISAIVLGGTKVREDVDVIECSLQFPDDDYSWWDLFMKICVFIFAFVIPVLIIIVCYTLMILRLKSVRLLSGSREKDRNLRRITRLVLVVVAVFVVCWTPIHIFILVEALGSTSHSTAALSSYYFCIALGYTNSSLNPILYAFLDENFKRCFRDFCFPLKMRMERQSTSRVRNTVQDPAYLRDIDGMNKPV
Chain of human μ opioid receptor (P35372 whole entry): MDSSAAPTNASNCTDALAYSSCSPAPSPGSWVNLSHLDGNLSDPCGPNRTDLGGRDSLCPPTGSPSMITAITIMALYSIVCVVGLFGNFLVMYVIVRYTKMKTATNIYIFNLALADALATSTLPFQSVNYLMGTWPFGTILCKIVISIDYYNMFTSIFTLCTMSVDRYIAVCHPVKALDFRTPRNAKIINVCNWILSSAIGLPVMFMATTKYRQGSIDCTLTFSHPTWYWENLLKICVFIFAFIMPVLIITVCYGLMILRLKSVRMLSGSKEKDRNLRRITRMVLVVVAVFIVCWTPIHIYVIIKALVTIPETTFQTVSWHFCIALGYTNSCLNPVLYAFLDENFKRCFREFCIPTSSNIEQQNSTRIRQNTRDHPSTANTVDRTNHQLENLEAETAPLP

SMILES	Selectivity μ : κ : δ [1]	Functional character at κ receptor (full/partial agonist) [2]	IC50 [3] [µM]	Functional character at μ receptor (full/partial agonist) [4]	Selectivity μ : κ : δ [5]
O=C(CCCCCCCCC(=O)Nc1nc2cc3c(cc2s1)C[C@@H]1[C@@H]2CCCC[C@]32CCN1CC1CC1)Nc1nc2cc3c(cc2s1)C[C@@H]1[C@@H]2CCCC[C@]32CCN1CC1CC1 [Compound 11, Bis((−)-3-aminothiazolo-N-cyclopropyl-methylmorphinan)sebacamide hydrochloride]	24/1/460	full κ agonists	> 10	partial μ agonists	–
C=CCN1CC[C@]23c4c5ccc(OC(=O)CCCCCCCCC(=O)Oc6ccc7c(c6)[C@@]68CCCC[C@@]6(O)[C@@H](C7)N(CC6CCC6)CC8)c4O[C@H]2C(=O)CC[C@@]3(O)[C@H]1C5 [Compound 15a, (5α)-17-Allyl-14-hydroxy-6-oxo-4,5-epoxymorphinan-3-yl-17-((−)-N-cyclobutylmethyl-14-hydroxyl-mophinan-3-yl) decanedioate.]	3/1/130	partial κ agonists	–	–	–
O=C(/C=C/C(=O)Oc1ccc2c(c1)[C@@]13CCCC[C@H]1[C@@H](C2)N(CC1CCC1)CC3)Oc1ccc2c(c1)[C@@]13CCCC[C@H]1[C@@H](C2)N(CC1CCC1)CC3 [Compound 4]	–	–	–	–	3/1/120
CO[C@@]12CCCC[C@@]13CCN(CC1CCC1)[C@@H]2Cc1ccc(OC(=O)CCCCCCCCC(=O)OCc2ccccc2)cc13 [Compound 13b, Benzyl (−)-14-methoxy-butorphanol-3-yl decanedioate]	1/1/93	partial κ agonists	–	–	–
CO[C@@]12CCCC[C@@]13CCN(CC1CCC1)[C@@H]2Cc1ccc(O)cc13 [Compound 8, (−)-14-methoxybutorphanol]	1/1/58	partial κ agonists	–	–	–
CO[C@@]12CCCC[C@@]13CCN(CC1CCC1)[C@@H]2Cc1ccc(OC(=O)CCCCCCCCC(=O)Oc2ccc4c(c2)[C@@]25CCCC[C@@]2(OC)[C@@H](C4)N(CC2CCC2)CC5)cc13 [Compound 9b, Bis((−)-14-methoxy-17-N-cyclobutylmethyl)morphinan-3-yl) decanedioate]	1/1/50	partial κ agonists	–	–	–
C=CCN1CC[C@]23c4c5ccc(OC(=O)CCCCCCCCC(=O)Oc6ccc7c(c6)[C@@]68CCCC[C@@]6(OC)[C@@H](C7)N(CC6CCC6)CC8)c4O[C@H]2C(=O)CC[C@@]3(O)[C@H]1C5 [Compound 15c, (5α)-17-allyl-14-hydroxy-6-oxo-4,5-epoxymorphinan-3-yl-((−)-14-methoxyl-17-N-cyclobutylmethyl)morphinan-3-yl) decanedioate]	4/1/280	partial κ agonists	–	–	–
O=C(CCCCCCCCC(=O)Oc1ccc2c(c1)[C@@]13CCCC[C@@]1(O)[C@@H](C2)N(CC1CCC1)CC3)Oc1ccc2c(c1)[C@@]13CCCC[C@H]1[C@@H](C2)N(CC1CCC1)CC3 [Compound 15b, ((−)-17-N-cyclobutylmethyl)morphinan-3-yl-((−)-14-hydroxyl-17-N-cyclobutylmethyl) morphinan-3-yl) decanedioate]	1/1/110	partial κ agonists	–	–	–
O=C(CCCCCCCCC(=O)Oc1ccc2c(c1)[C@@]13CCCC[C@H]1[C@@H](C2)N(CC1CCC1)CC3)Oc1ccc2c(c1)[C@@]13CCCC[C@H]1[C@@H](C2)N(CC1CCC1)CC3 [Compound 3]	–	–	–	–	2/1/90
Nc1nc2cc3c(cc2s1)C[C@@H]1[C@@H]2CCCC[C@]32CCN1CC1CC1 [Compound 10, ATPM]	–	–	–	–	31/1/592
c1c2c(cc3sc(NCCCCCCCCCCNc4nc5cc6c(cc5s4)C[C@@H]4[C@@H]5CCCC[C@]65CCN4CC4CC4)nc13)C[C@@H]1[C@@H]3CCCC[C@]23CCN1CC1CC1 [Compound 12, (−)-3,3′-(decane-1,10-diaminothiazolo)bis(cyclopropylmethyl)morphinan hydrochloride]	9/1/140	full κ agonists	> 10	partial μ agonists	–
